This is one part of a sample in which hits are shown more often than they occur.
XBP1 UPR activ = activators of adaptive XBP1 UPR arm, primary screen, cell-based, CHO-XBP1 luciferase reporter, luminescence, uHTS; IRE1-XBP1 UPR activation; percent of tunicamycin response, DMSO as zero; activation, % at 20 µM; 0.33% of 330,000 active; AID 463104, 2010;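 active = versus positive control, 20 µM dose yields 30% or more activation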;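 also: 100% = tunicamycin at 10 µg/mL and 0% = DMSO only wells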
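Material: IRE1-XBP1 luciferase reporter CHO line / Quantity: one thousand reporter cells per well / Buffer or medium: F12 with 10% serum / Compound: 20 µM single concentration, DMSO 1% / Times: 6 h treatment, 37 °C / Detection: Steady-Glo luciferase glow luminescence, 10 min after reagent addition / Benchmarks: tunicamycin high, DMSO low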
CHOP inh = inhibitors of CHOP promoter induction, primary screen, cell-based, unfolded protein response, luciferase reporter | CHO-K1 CHOP-promoter luciferase, tunicamycin-induced, 15-18 h | inhibition, % at 10 µM | 3.8% of 220,000 active;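 active = compounds that reduced the stress-induced luciferase reporter signal by more than about 70% of percent inhibition, limit read from the data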;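 also: 0% = tunicamycin plus vehicle and 100% = wells without tunicamycin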
Bfl-1 A1 inh = caspase 3/7 activation in MEF A1-2A-BIM cells, primary screen, A1 inhibitor project, cell-based, luminescence, HTS; Caspase-Glo 3/7 luminescence, 3 h; percent of clofoctol response, vehicle zero; caspase activation, % (concentration not given with the values); 0.066% of 330,000 active;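 active = over half of replicate activation scores above 10%, or exactly half above 10 with the replicate mean above 10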
CHOP UPR activ = activators of apoptotic CHOP UPR arm, primary screen, cell-based, CHO-CHOP luciferase reporter, luminescence, uHTS; UPR activation; percent of tunicamycin response over DMSO baseline; activation, % at 10 µM; 0.34% of 330,000 active; AID 449763, 2010;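 active = at 10 µM dose, activation of 40% or more, normalized to positive control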;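 also: 100% = tunicamycin at 10 µg/mL and 0% = DMSO alone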
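Dosing – one dose, 10 µM in 0.5% DMSO · System – CHO-CHOP cells, stable luciferase reporter of PERK-eIF2a-CHOP signalling · Input – 500 cells/well · Control set – tunicamycin 10 µg/mL final as positive, DMSO-only wells as negative · Timing – 6 h compound treatment, 37 °C · Measure – % activation vs tunicamycin · Technique – luminescence read with Steady-Glo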
* hit, by the source's call; . = not tested or not shown.

SMILES	XBP1 UPR activ	CHOP inh	Bfl-1 A1 inh	CHOP UPR activ
O=C(Cc1ccc(Cl)cc1)N1CCC2(CC1)NCCc1[nH]cnc12	-1	.	0	2
Cc1sc2nc(CSc3cccc(C(F)(F)F)c3)[nH]c(=O)c2c1C	-1	73*	0	-1
O=C(COC(=O)C1CCC1)Nc1ccc(Cl)cn1	-2	.	0	0
CCCN(CC(=O)Nc1ccc(NC(C)=O)cc1)CC(=O)Nc1ccc(F)c(F)c1F	-2	.	0	0
COc1ccc(/C=C/C(=O)OCC(=O)Nc2cc3oc4ccccc4c3cc2OC)cc1	163*	37	-1	115*
O=[N+]([O-])c1cccc(/C=N/n2c(-c3cccnc3)n[nH]c2=S)c1	1	1	0	4
COc1cc(/C=C2/CCCC(C(=O)C(F)(F)F)=C2O)ccc1O	-1	8	0	0
Cc1nc(N2CCN(C)CC2)c2sc(=S)n(C)c2n1	2	74*	0	-1
O=C(Cn1cc2c(n1)CCCC2)Nc1cc(-c2cccc(Cl)c2)no1	4	95*	-1	0
O=C(NC(NC(=S)Nc1c(Cl)cc(Cl)cc1Cl)C(Cl)(Cl)Cl)OCc1ccccc1 (stereo not given)	14	88*	0	2
Nc1nc(Br)c2c(F)cccc2c1-c1ccccc1	3	65	0	1
Cc1nc(Nc2nc(CSc3ccc(Cl)cc3)cc(=O)[nH]2)nc2ccccc12	7	48	0	4
Cc1ccc(-n2nc(C)c3c2OC(N)=C(C#N)C3c2ccc(F)cc2)cc1 (stereo not given)	-1	83*	0	0
N#C/C(=C\C=C\c1ccccc1)C(=O)Nc1ccccc1	4	73*	1	2
Nc1nc(NCCc2ccccc2)nc(NCCO)c1[N+](=O)[O-]	1	.	0	0
CCOc1ccc(OCc2cccc(C(=O)O)c2)cc1	-6	109*	-11	-10
O=C(CC1CCCCC1)N1CCC(c2nc(-c3ccc(S(=O)(=O)N4CCCC4)cc3)no2)CC1	-5	95*	1	-1
CN(C)CCOC(=O)C12CC3(C)CC(C)(CC(C)(C3)C1)C2	-2	94*	0	0
COc1cccc(/C=N/Nc2nnc3c(n2)[nH]c2ccccc23)c1OC	2	-18	-1	2
NC(=O)NC(CC(=O)Nc1cccnc1)c1cccc(Br)c1 (stereo not given)	1	.	0	-1
COc1ccc(CCC(C)Nc2cccc(F)c2)cc1 (stereo not given)	-1	88*	0	2
CCn1c(C)nc2cc(C(=O)OC(C(F)(F)C(F)F)C(F)(F)C(F)F)ccc21	4	74*	-2	12
O=C(NNC(=O)c1ccc(-c2ccccc2)cc1)c1ccccc1	-2	81*	-6	6
CCCCN(CCCC)CP(=O)(c1ccccc1)c1ccccc1	-6	73*	1	-4
Oc1c(I)cc(Cl)c2cccnc12	-1	85*	1	0
SMILES	XBP1 UPR activ	CHOP inh	Bfl-1 A1 inh	CHOP UPR activ
CC(CNCc1ccc2c(c1)OCO2)NCc1ccc2c(c1)OCO2 (stereo not given)	-2	85*	.	-2
CC(=O)Nc1ccc(S(=O)(=O)N(C)CC(=O)NNc2c(F)c(F)cc(F)c2F)cc1	-1	.	1	-1
CS(=O)(=O)/C(C#N)=C\c1cnc(S(=O)(=O)c2ccccc2)s1	-11	.	0	-8
Cc1noc(C)c1COc1ccc(C(=O)OC(C)C(=O)Nc2ccc(N3CCOCC3)cc2)cc1 (stereo not given)	3	-6	5.8*	1
CC(NC(=O)COC(=O)/C=C/c1ccc([N+](=O)[O-])cc1)c1ccccc1 (stereo not given)	-2	11	-1	-1
CCOc1ccc(-c2cc(CCCC(=O)NCc3ccco3)no2)cc1	-4	84*	-1	-4
CCOc1ccc(NS(=O)(=O)c2cc(C(=O)NCCN3CCOCC3)ccc2C)cc1	-6	.	1	0
CSc1nc(C)c(Cc2ccccc2)c(=O)[nH]1	-2	-6	1	2
O=C(O)c1cccc(COc2ccc3c(c2)CCC3)c1	-8	93*	-8	-11
Cc1c(N=C2N=C(NC(=O)Nc3ccc(Cl)cc3)c3ccccc32)c(=O)n(-c2ccccc2)n1C	25	92*	1	3
Cc1ccc2nc(-c3ccccc3)cn2c1	-17	76*	-1	-11
CCC1CCCCN1Cc1nc2c(c(=O)n(C)c(=O)n2C)n1CCC(C)C (stereo not given)	-2	.	0	2
Cc1cc(C)c(S(=O)(=O)N2CCCCC2CCNC(=O)C(=O)NCCN2CCOCC2)c(C)c1 (stereo not given)	-4	.	0	1
CCN1CCN(C(CNS(=O)(=O)c2ccc(F)cc2)c2cccnc2)CC1 (stereo not given)	-2	.	0	1
C[C@]12c3[nH]c4ccc(Cl)cc4c3CCN1C(=O)[C@@H](CC(=O)NCc1cccc(C(F)(F)F)c1)C[C@@H]2C(=O)N1CCOCC1	6	.	.	6
C=CCn1c(C)cc(C2=NNC(=NC(C)(C)C)SC2)c1C	-6	63	-6	-8
O=C1NN(c2ccccc2)C(=O)/C1=C/c1cccs1	31*	-19	1	28
Cc1ccc(Nc2c(-c3ccccn3)nc3cccc(C)n23)cc1	17	94*	0	21
Cc1nc2sc(C(c3ccc(Cl)cc3)N3CCN(c4ccccc4F)CC3)c(O)n2n1 (stereo not given)	-3	83*	0	-2
Cc1cc(C)c(NC(=O)Cn2nnc(C(=O)Nc3ccc(F)cc3F)c2N)c(C)c1	-2	.	0	0
CCOC(=O)Cn1c2ccccc2c2nc3ccccc3nc21	5	93*	-3	1
COC(=O)c1cc(N=Nc2sc(N)nc2C)cc(C(=O)OC)c1	28	80*	1	1
Cc1ccc(-n2c(C)cc(C(=O)COc3cccnc3[N+](=O)[O-])c2C)cc1	-6	61	1	-6
Cc1ccc2nc(-c3ccc(SCC(=O)O)nc3)[nH]c2c1	-2	37	-10	-2
Brc1ccc2c(c1)OCCOCCOc1cc(Br)ccc1OCCOCCOCCO2	0	83*	0	7
C[n+]1nc(Nc2cccc(F)c2)sc1-c1ccc(C(=O)O)cc1	.	20	.	.
CC1(C)N=C(SCC(=O)Nc2ccc(Cl)cc2)C(c2ccccc2)=N1	1	78*	1	0

Bioassay records as filed in PubChem BioAssay.
